Compound activity (PubChem)
TCR CD3 inh: blocks the human TCR-CD3 interaction; 360,000 tested, 0.37% active; TAMRA-labeled TCR probe fluorescence, biochemical; inhibition, % at 9.4 µM; AID 651800; in the data active = inhibition above about 19%;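 also: recombinant mutant TCR 2C K166C tagged with TAMRA read by polarization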
SIAE primary: inhibitors of human sialic acid acetylesterase SIAE. Q9HAT2. SIAE FP-Rh probe binding, fluorescence polarization. inhibition, % at 9.66 µM. 370,000 tested, 0.69% active;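 active = inhibition above a cutoff: mean of compounds within the control limits plus 3 SD of those, cut at about 17% in these data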
mABHD4 FP: inhibitors of mouse ABHD4; Q8VD66; purified mABHD4, FP-Rh probe fluorescence polarization; 370,000 tested, 0.54% active; inhibition, % at 8.92 µM; AID 720543;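 active = inhibition exceeding the mean over every tested compound plus 3 SD, cut at about 30% in these data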
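Assay system: Wild-type mouse ABHD4 protein | Medium: HEPES pH 7.0 buffer, 150 mM NaCl, 0.01% Pluronic F-127 | Incubation: Enzyme–compound pre-incubation 45 min, then probe 60 min, both 25 °C | Technique: Fluorescence polarization with parallel and perpendicular emission, 525/598 nm | Evaluation: % inhibition of FP-Rh probe binding versus controls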
HTRA1 inh: blocks human HTRA1 serine peptidase; recombinant HTRA1, FP-rhodamine activity-based probe, fluorescence polarization; inhibition, % at 5.96 µM; 340,000 tested, 0.5% active; AID 504803; in the data active = inhibition above about 36%
PRMT1 inh: PRMT1 (human) inhibition, primary screen. inhibition, % at 2.79 µM. 370,000 tested, 1.3% active. Q99873. recombinant PRMT1, activity-based probe fluorescence polarization;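 active = inhibition above about 21% made by adding two undisclosed values, limit read from the data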
Target sequence (Q99873 whole entry, looked up): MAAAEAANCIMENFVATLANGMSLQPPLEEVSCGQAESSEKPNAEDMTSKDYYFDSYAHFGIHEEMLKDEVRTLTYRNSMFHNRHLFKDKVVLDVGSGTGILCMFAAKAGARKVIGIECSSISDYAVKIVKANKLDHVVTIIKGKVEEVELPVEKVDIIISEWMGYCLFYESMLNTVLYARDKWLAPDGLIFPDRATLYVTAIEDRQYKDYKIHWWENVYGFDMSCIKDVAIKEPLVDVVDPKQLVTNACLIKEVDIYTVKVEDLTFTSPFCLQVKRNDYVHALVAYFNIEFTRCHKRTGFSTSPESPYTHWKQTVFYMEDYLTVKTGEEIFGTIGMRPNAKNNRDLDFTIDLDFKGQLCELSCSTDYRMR
SIAE confirm: confirmation of human SIAE inhibitors; inhibition, % at 9.66 µM; SIAE FP-Rh activity-based probe, fluorescence polarization; AID 1117263; 2,300 tested, 13% active; shares compounds with SIAE primary;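 active = mean inhibition of the replicates above the hit cutoff set in the primary screen, cut at about 17% in these data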;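 also: inhibitors lower polarization as more probe stays unbound to SIAE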
Large screens that a line does not name were inactive (follow-up assays come after a bar, where shown). Rows were chosen to be rich in hits. Some 2.5% of all compounds tested hit in one or more screens of this group.

O=C(CCc1c[nH]c2ccccc12)Nc1ccc(Oc2cccnc2)cc1	SIAE primary 22 (no result: HTRA1 inh) | SIAE confirm 32
Cc1cccc(/C=C/C(=O)c2ccc(NC3=NCCCS3)cc2)c1	SIAE primary 53.1 | SIAE confirm inactive
CCOC(=O)c1cc(C#N)c(=S)[nH]c1C	none
O=C(NC(=S)Nc1cccc(NC(=O)c2ccccc2)c1)c1cccc([N+](=O)[O-])c1	SIAE primary 63 | SIAE confirm inactive
O=C(N/N=C\c1ccccn1)c1cccc(C(=O)N/N=C\c2ccccn2)n1	SIAE primary 21 | SIAE confirm 21
COC(=O)[C@]12C[C@H](CC(=O)N3CCCC3)C(=O)N(Cc3ccco3)C1=C[C@H](COCc1ccccc1)O[C@@H]2C	none (no result: TCR CD3 inh, HTRA1 inh)
Cc1[nH]c2ccccc2c1/C=N/Nc1nc(N2CCCCC2)nc(N2CCCCC2)n1	SIAE primary 18 | SIAE confirm inactive
Cc1ccc(/C=C/C(=O)N2CCN(c3ccc(F)cc3)CC2)o1	none
Cc1ccccc1/C=N/Nc1ccnc2cc(Cl)ccc12	SIAE primary 26 | SIAE confirm 31
Nc1[nH]c(C(=O)c2ccccc2)c(-c2ccccc2[N+](=O)[O-])c1C(=O)NCCc1c[nH]c2ccccc12	SIAE primary 18 (no result: HTRA1 inh) | SIAE confirm inactive
COc1ccc(S(=O)(=O)N2CCN(C(=O)CN3C(=O)NC(C)(c4ccc5ccccc5c4)C3=O)CC2)cc1 (centres undefined)	SIAE primary 17.2 | SIAE confirm inactive
CC(OC(=O)C1CCN(S(=O)(=O)c2ccc(Cl)cc2)CC1)C(=O)NC1CCCCC1C (centres undefined)	SIAE primary 19 | SIAE confirm inactive
CCCCc1c(-c2ccccc2OC)ncn1C(C)c1ccccc1 (centres undefined)	none (no result: HTRA1 inh)
O=C1/C(=C/c2ccco2)CCc2ccccc21	none
CN(c1ccc(OCC(=O)OCC(=O)Nc2ccc([N+](=O)[O-])cc2)cc1)S(=O)(=O)c1cccs1	SIAE primary 40.1 | SIAE confirm 26.2
O=S1(=O)CCOCC(CO)N1Cc1cccc(Br)c1 (centres undefined)	none (no result: TCR CD3 inh, HTRA1 inh)
Nc1[nH]c(C(=O)c2ccccc2)c(-c2ccccc2Br)c1C(=O)NCCc1c[nH]c2ccccc12	SIAE primary 19 (no result: HTRA1 inh) | SIAE confirm inactive
Nc1ncnc2c1ncn2[C@@H]1O[C@H](C(=O)N2CCC[C@@H]2C(=O)OCc2ccccc2)[C@@H](O)[C@H]1O	SIAE primary 28 (no result: HTRA1 inh) | SIAE confirm 19
COc1ccc(NC(=O)NC2CCN(S(=O)(=O)c3ccc(F)cc3)CC2)cc1OC	none (no result: TCR CD3 inh, HTRA1 inh)
COc1ccc(Nc2nc(NCc3ccco3)nc(N/N=C/c3ccc(O)cc3)n2)cc1	SIAE primary 28.5 | SIAE confirm inactive
Cn1cccc1-c1cc(C(=O)N/N=C/c2cc(Br)ccc2O)[nH]n1	SIAE primary 23.8 | SIAE confirm inactive
CCOC(=O)N1CCN(C2=C(NS(=O)(=O)c3ccc(C)cc3)C(=O)c3ccccc3C2=O)CC1	SIAE primary 20 | SIAE confirm inactive
CC1CC(C)CN(CCCNS(=O)(=O)c2cc3c(cc2Br)CCN3C(=O)C2CC2)C1 (centres undefined)	none (no result: TCR CD3 inh, HTRA1 inh)
O=S(=O)(Nc1nccs1)c1ccc(Cl)cc1	SIAE primary 19.2 | SIAE confirm inactive
COC(=O)c1ccc2c(=O)n(CCN3CCOCC3)c(SCC(=O)Nc3ccccc3OC)nc2c1	none
CCCCNC(=O)C[C@H]1C[C@@]2(C(=O)OC)C(=C[C@H](C(C)C)O[C@@H]2C2CC2)N(CCC2=CCCCC2)C1=O	none (no result: TCR CD3 inh, HTRA1 inh)
O=C(/C(=N/O)c1ccccc1)c1ccccc1	none
O=C1CC(O)C(Cc2ccccc2)N1 (centres undefined)	none (no result: HTRA1 inh)
COC(=O)[C@]12C[C@H](CC(=O)N3CCSCC3)C(=O)N(Cc3ccc(Cl)cc3Cl)C1=C[C@H](C(C)C)O[C@@H]2C1CC1	none (no result: TCR CD3 inh, HTRA1 inh)
CN(CCc1ccccn1)C(=O)c1ccc(Sc2ccccc2Cl)c([N+](=O)[O-])c1	none (no result: TCR CD3 inh, HTRA1 inh)
Cc1cccc(C)c1NC(=O)CN(C)C(=O)c1cc([N+](=O)[O-])ccc1N1CCOCC1	none
COc1ccc(C(C)c2cn(C)c3ccccc23)cc1 (centres undefined)	none (no result: TCR CD3 inh, HTRA1 inh)
Cc1c(/C=N/NC(=O)c2ccccc2O)c2ccccn2c1C(=O)c1ccc(F)cc1	SIAE primary 37 | SIAE confirm inactive
O=C1CC(N2CCN(c3ccc(F)cc3)CC2)C(=O)N1Cc1cccs1 (centres undefined)	none
Cc1nn(Cc2ccc(C(=O)Nc3nc4c(C)cccc4s3)o2)c(C)c1Br	none
O=C(CN1NS(=O)(=O)c2ccccc2C1=O)Nc1ccccc1OC(F)F	SIAE primary 18.8 | SIAE confirm inactive
CN1CC=C(c2ccccc2)N(c2ccccc2)C1=O	none (no result: TCR CD3 inh, HTRA1 inh)
Cc1cccc(-c2cccc3c4c([nH]c23)[C@@H]2C[C@H]3[C@@H](C(=O)N2CC4)[C@H](C)ON3C)c1	none (no result: TCR CD3 inh, HTRA1 inh)
COc1ccc2c(c1)CCc1sc(NC(=O)c3ccc(C)cc3)nc1-2	SIAE primary 17.5 | SIAE confirm inactive
Clc1ccc(-c2nnnn2-c2ccc(Cl)cc2)cc1	none (no result: HTRA1 inh)
C[C@H](NC(=O)CCCn1nnc2ccccc2c1=O)C(=O)O	SIAE primary 17.2 | SIAE confirm inactive
Cc1ccn2c(NC3CCCC3)c(-c3ccncc3)nc2c1	SIAE primary 18 | SIAE confirm inactive
CCCCOCCCNC(=O)C[C@H]1C[C@@]2(C(=O)OC)C(=C[C@H](COCc3ccccc3)O[C@@H]2C)N(Cc2ccco2)C1=O	none (no result: TCR CD3 inh, HTRA1 inh)
CS(=O)(=O)c1cnc(-c2ccccc2)nc1Sc1ccc(F)cc1	SIAE primary 17 | SIAE confirm inactive
N=c1c2c(ccn1CCCc1ccccc1)Oc1ccc3ccccc3c1C2c1ccccc1 (centres undefined)	none (no result: TCR CD3 inh, HTRA1 inh)
CCn1c(CCl)nc2cc(S(=O)(=O)N3CCOCC3)ccc21	SIAE primary 18 (no result: HTRA1 inh) | SIAE confirm inactive
CCN1CCN(Cc2ccc(NC(=O)c3ccc(C)c(NC(=O)c4nccn4C)c3)cc2C(F)(F)F)CC1	none
Cc1ccc(NS(=O)(=O)c2cc([N+](=O)[O-])ccc2NNC(=S)Nc2cc(C)ccc2C)c(C)c1	SIAE primary 31 | SIAE confirm inactive
COc1ccc(NC(=O)Nc2nc(C(N)Cc3ccc(C(F)(F)F)cc3)cs2)cc1 (centres undefined)	SIAE primary 29 (no result: HTRA1 inh) | SIAE confirm inactive
CCOC(=O)c1c(NC(=S)Nc2ccc(Cl)cc2)sc(C)c1C	none
O=C(c1ccc(F)cc1Cl)N1CCC(Oc2cccnc2)CC1	none (no result: TCR CD3 inh, HTRA1 inh)
COC(=O)[C@H](C)NC(=O)C(Cc1ccc2c(c1)OCO2)NC(C)=O (some centres undefined)	none (no result: TCR CD3 inh, HTRA1 inh)
Cc1ccc(NC(=O)c2cc(NC(=O)c3ccco3)ccc2N2CCOCC2)cc1	none
Cc1cc(C)cc(N2C(=O)C3C4C=CC(C4)C3C2=O)c1 (centres undefined)	SIAE primary 19 | SIAE confirm inactive
COc1cc2cccc(OC)c(=O)c2c(O)c1OC	none
COc1ccc(N(CC(=O)NC2CCCC2)C(=O)Cn2nnc(-c3ccc(C)o3)n2)cc1	SIAE primary 18 | SIAE confirm inactive
Cc1[nH]c2ccccc2c1/C=N/Nc1nc2ccccc2[nH]1	SIAE primary 32 (no result: HTRA1 inh) | SIAE confirm 37
